Measured values taken from ChEMBL document CHEMBL1145749, “Inhibition of human immunodeficiency virus reverse transcriptase by synadenol triphosphate and its E-isomer” (J Med Chem, 2003).
pKi: −log10 of the molar value.

How the values were obtained:
[1] = target: Human immunodeficiency virus type 1 reverse transcriptase (Human immunodeficiency virus 1, UniProt Q72547); test: Inhibitory activity against HIV-1 Reverse transcriptase wild-type (RT wt)
How it was run: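 Recombinant HIV-1 RT (wild-type, M184V or M184I) was expressed in E. coli JM109 with 1 mM IPTG for 5 h, then purified on Q and SP columns to >90% purity. Assay used MS2 RNA/22A DNA primer in 50 mM Tris-HCl pH 7.8, 6 mM MgCl2, 150 mM KCl and 0.01% Triton X-100. Synthesis was distributive, with [3H]dATP as the only nucleotide, at 37 °C. Timed aliquots were spotted on DE81 and counted by scintillation. Ki came from the abscissa intercept of the Lineweaver–Burk replot. Ratio was Ki over dATP Km.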

[2] = target: Human immunodeficiency virus type 1 reverse transcriptase (Human immunodeficiency virus 1, UniProt Q72547, M184I); test: Inhibitory activity against HIV-1 reverse transcriptase (RT M184I)
How it was run: (§1)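 Recombinant HIV-1 RT M184V or M184I was expressed in E. coli JM109 (1 mM IPTG, 5 h), purified over Q and SP columns to >90%. The template-primer was MS2 RNA/22A DNA in 50 mM Tris-HCl pH 7.8, 6 mM MgCl2, 150 mM KCl, 0.01% Triton X-100, with [3H]dATP as the sole nucleotide (distributive mode). Reactions were enzyme-started at 37 °C and sampled 4–5 times onto DE81 filters. Ki came from the abscissa intercept of the Lineweaver–Burk replot.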

[3] = target: Human immunodeficiency virus type 1 reverse transcriptase (Human immunodeficiency virus 1, UniProt Q72547, M184V); test: Inhibitory activity against HIV-1 reverse transcriptase (RT M184V); how it was run: as §1

Compound: Nc1ncnc2c1ncn2/C=C1/CC1COP(=O)(O)OP(=O)(O)OP(=O)(O)O (stereo not given)
- pKi [1]: 6.49

Compound: Nc1ncnc2c1ncn2[C@H]1CC[C@@H](COP(=O)(O)OP(=O)(O)OP(=O)(O)O)O1 [DDA-TRIPHOSPHATE]
- pKi [2]: 5.92
- pKi [3]: 6.30
- pKi [1]: 6.29

Compound: Nc1ncnc2c1ncn2/C=C1\CC1COP(=O)(O)OP(=O)(O)OP(=O)(O)O (stereo not given)
- pKi [1]: 5.00
